According to ChEMBL document CHEMBL3393009 (J Med Chem, 2015):
The source made the active and inactive calls. The calls are words filed in the database; no cut-off is given here.

Assays:
[1] = Cmax in dog at 5 mg/kg, po; assay type: ADME, organism-based, Canis lupus familiaris; set-up: dose 5 mg/kg, route oral; settings: in vivo
Rattus norvegicus [2] = assay: Drug coverage index, ratio fAUC in Wistar Han rat at 6 mg/kg, po bid for 14 days to IC50 for LRRK2 […] phosphorylation in Wistar Han rat brain at 6 to 60 mg/kg, po bid for 14 days; assay type: ADME, organism-based; settings: in vivo, 336 h
How it was run: (§1)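 Wistar Han rats (200–300 g, 8–11 weeks old) were dosed by oral gavage twice daily for 14 days. Vehicle was 10% propylene glycol/20% PEG400/70% 9.5% methocellulose.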

Rattus norvegicus [3] = assay: fCmax in Wistar Han rat at 6 mg/kg, po bid for 14 days; assay type: ADME, organism-based; set-up: dose 6 mg/kg, route oral; settings: in vivo, 336 h
[4] = Tmax in rat at 5 mg/kg, po; assay type: ADME, organism-based; set-up: dose 5 mg/kg, route oral; settings: in vivo
Rattus norvegicus [5] = assay: Volume of distribution at steady state in rat at 5 mg/kg, po; assay type: ADME, organism-based; set-up: dose 5 mg/kg, route oral; settings: in vivo
Rattus norvegicus [6] = assay: Toxicity in Wistar Han rat assessed as changes in electrolytes levels at 6 to 60 mg/kg, po bid for 14 days; assay type: organism-based; set-up: dose 6-60 mg/kg, route oral; settings: in vivo, 336 h
How it was run: (§2)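 Wistar Han rats (200–300 g, 8–11 weeks) dosed by oral gavage twice daily for 14 days. Vehicle: 10% propylene glycol/20% PEG400/70% methylcellulose solution. RBC parameters, electrolytes, food consumption, body weight, clinical chemistry and urinary biomarkers recorded.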

[7] = Clearance in rat liver microsomes; assay type: ADME; settings: read-out: CLH
[8] = AUC in rat at 5 mg/kg, po; assay type: ADME, organism-based; set-up: dose 5 mg/kg, route oral; settings: plasma
[9] = Cmax in rat at 5 mg/kg, po; assay type: ADME, organism-based; set-up: dose 5 mg/kg, route oral; settings: in vivo
[10] = molecular target: Tyrosine-protein kinase JAK1 (Homo sapiens, UniProt P23458); assay: Inhibition of JAK1 (JH2 domain-pseudokinase) (unknown origin) at 1 uM
Tyrosine-protein kinase JAK1, sequence (P23458 whole entry, the tested form may be a part): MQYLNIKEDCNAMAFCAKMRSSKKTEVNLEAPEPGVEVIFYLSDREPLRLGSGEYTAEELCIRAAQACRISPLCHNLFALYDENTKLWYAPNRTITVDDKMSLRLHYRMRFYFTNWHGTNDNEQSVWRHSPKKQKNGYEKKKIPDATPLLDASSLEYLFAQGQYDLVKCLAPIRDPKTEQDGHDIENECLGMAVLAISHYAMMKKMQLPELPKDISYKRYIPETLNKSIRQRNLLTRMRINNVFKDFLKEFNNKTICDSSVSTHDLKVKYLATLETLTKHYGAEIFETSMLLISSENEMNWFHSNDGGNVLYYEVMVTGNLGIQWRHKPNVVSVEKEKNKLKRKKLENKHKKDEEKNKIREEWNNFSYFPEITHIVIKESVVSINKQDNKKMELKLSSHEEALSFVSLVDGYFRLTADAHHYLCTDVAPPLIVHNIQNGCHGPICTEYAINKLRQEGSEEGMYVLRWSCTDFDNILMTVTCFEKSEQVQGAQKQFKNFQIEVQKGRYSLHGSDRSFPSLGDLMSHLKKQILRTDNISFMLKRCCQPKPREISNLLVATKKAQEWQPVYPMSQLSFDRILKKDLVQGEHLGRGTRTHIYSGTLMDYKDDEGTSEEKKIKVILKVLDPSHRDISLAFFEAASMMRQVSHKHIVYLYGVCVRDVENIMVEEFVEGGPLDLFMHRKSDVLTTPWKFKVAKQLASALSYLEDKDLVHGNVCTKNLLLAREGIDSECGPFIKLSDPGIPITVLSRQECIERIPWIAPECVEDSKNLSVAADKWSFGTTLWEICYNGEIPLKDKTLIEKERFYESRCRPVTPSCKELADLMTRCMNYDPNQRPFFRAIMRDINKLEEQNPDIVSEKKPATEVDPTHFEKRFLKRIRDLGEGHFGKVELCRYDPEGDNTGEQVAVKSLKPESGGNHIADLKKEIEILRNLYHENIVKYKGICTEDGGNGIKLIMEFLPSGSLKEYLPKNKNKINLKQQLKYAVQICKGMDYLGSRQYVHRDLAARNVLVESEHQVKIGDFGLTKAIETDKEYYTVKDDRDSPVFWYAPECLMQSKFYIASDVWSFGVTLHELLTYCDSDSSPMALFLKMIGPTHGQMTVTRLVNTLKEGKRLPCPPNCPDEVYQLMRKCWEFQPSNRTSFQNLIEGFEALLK

Rattus norvegicus [11] = assay: Toxicity in Wistar Han rat assessed as changes in food consumption at 6 to 60 mg/kg, po bid for 14 days; assay type: organism-based; set-up: dose 6-60 mg/kg, route oral; settings: in vivo, 336 h; how it was run: as §2
[12] = Drug coverage index, ratio fCmax in Wistar Han rat at 20 mg/kg, po bid for 14 days to IC50 for LRRK2 […] phosphorylation in Wistar Han rat brain at 6 to 60 mg/kg, po bid for 14 days; assay type: ADME, organism-based; settings: in vivo, 336 h; how it was run: as §1
Rattus norvegicus [13] = assay: Toxicity in Wistar Han rat assessed as changes in body weight at 6 to 60 mg/kg, po bid for 14 days; assay type: organism-based; set-up: dose 6-60 mg/kg, route oral; settings: in vivo, 336 h; how it was run: as §2
Rattus norvegicus [14] = assay: Inhibition of LRRK2 […] phosphorylation in Wistar Han rat brain at 6 to 60 mg/kg, po bid for 14 days; assay type: functional; settings: dose mg/kg 6-60
Rattus norvegicus [15] = assay: fAUC in Wistar Han rat at 60 mg/kg, po bid for 14 days; assay type: ADME, organism-based; set-up: dose 60 mg/kg, route oral; settings: in vivo, 336 h
How it was run: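 Wistar Han rats dosed orally twice daily in 10% propylene glycol/20% PEG400/methylcellulose vehicle. Unbound plasma exposure measured on days 1 and 11.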

Rattus norvegicus [16] = assay: Toxicity in Wistar Han rat assessed as changes in lung parameters at 6 to 60 mg/kg, po bid for 14 days by H and E staining method; assay type: organism-based; set-up: dose 6-60 mg/kg, route oral; settings: in vivo, 336 h
[17] = Drug coverage index, ratio fCmax in Wistar Han rat at 6 mg/kg, po bid for 14 days to IC50 for LRRK2 […] phosphorylation in Wistar Han rat brain at 6 to 60 mg/kg, po bid for 14 days; assay type: ADME, organism-based; settings: in vivo, 336 h; how it was run: as §1
Rattus norvegicus [18] = assay: Drug coverage index, ratio fAUC in Wistar Han rat at 60 mg/kg, po bid for 14 days to IC50 for LRRK2 […] phosphorylation in Wistar Han rat brain at 6 to 60 mg/kg, po bid for 14 days; assay type: ADME, organism-based; settings: in vivo, 336 h; how it was run: as §1
[19] = Cytotoxicity against human THLE cells by in-vitro ATP depletion assay; assay type: cell-based
Rattus norvegicus [20] = assay: Toxicity in Wistar Han rat assessed as changes in urinary biomarkers at 6 to 60 mg/kg, po bid for 14 days; assay type: organism-based, Urine; set-up: dose 6-60 mg/kg, route oral; settings: in vivo, 336 h; how it was run: as §2
[21] = Apparent permeability from apical to basolateral side by cell based assay; assay type: physicochemical; settings: not told
Rattus norvegicus [22] = assay: Toxicity in Wistar Han rat assessed as changes in RBC parameters at 6 to 60 mg/kg, po bid for 14 days; assay type: organism-based; set-up: dose 6-60 mg/kg, route oral; settings: in vivo, 336 h; how it was run: as §2
Mus musculus [23] = assay: Inhibition of wild type LRRK2 […] phosphorylation in BAC-transgenic C57BL/6J mouse kidney at 3 to 100 mg/kg, sc measured after 90 mins post dose; assay type: functional; settings: dose mg/kg 3-100; route subcutaneous
How it was run: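 Mice given compound subcutaneously in 10% NMP/20% SBECD vehicle: four-month-old C57BL/6J (wild type) or seven-month-old LRRK2 BAC-Tg G2019S. Tissues collected 90 min after dose. pS935, and pS1292 (custom antibody) in transgenic brain, read by Western blot of brain/kidney lysates against vehicle controls. Mean ± SEM.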

[24] = Volume of distribution at steady state in non-human primate at 5 mg/kg, po; assay type: ADME, organism-based; set-up: dose 5 mg/kg, route oral; settings: monkey, in vivo
[25] = Oral bioavailability in dog at 5 mg/kg; assay type: ADME, organism-based, Canis lupus familiaris; settings: in vivo
[26] = Toxicity in Wistar Han rat at 6 to 60 mg/kg, po bid for 14 days; assay type: organism-based; set-up: dose 6-60 mg/kg, route oral; settings: in vivo
How it was run: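 Exploratory 14-day study in Wistar Han rats (200–300 g, 8–11 weeks old at start). Dosing was by oral gavage twice daily in 10% propylene glycol/20% PEG400/70% 9.5% methocellulose. Unbound plasma exposure was measured on days 1 and 11. Endpoints were RBC parameters, electrolytes, food consumption, body weight, clinical chemistry, urinary renal biomarkers and kidney appearance.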

[27] = Half life in non-human primate at 5 mg/kg, po; assay type: ADME, organism-based; set-up: dose 5 mg/kg, route oral; settings: monkey, in vivo
[28] = Half life in rat at 5 mg/kg, po; assay type: ADME, organism-based; set-up: dose 5 mg/kg, route oral; settings: in vivo
Canis familiaris = assay: Volume of distribution at steady state in dog at 5 mg/kg, po; assay type: ADME, organism-based, Canis lupus familiaris; set-up: dose 5 mg/kg, route oral; settings: in vivo
Mus musculus [29] = assay: Potency index, ratio of IC50 for LRRK2 […] mutant […] phosphorylation in BAC-transgenic mouse at 3 to 100 mg/kg, sc to IC50 for wild type LRRK2 […] phosphorylation in BAC-transgenic C57BL/6J mouse brain at 3 to 100 mg/kg, sc; assay type: functional
How it was run: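 Four-month-old C57BL/6J mice and seven-month-old LRRK2 BAC-transgenic G2019S mice received single subcutaneous doses. Vehicle was 10% NMP in 20% SBECD. Brain was collected 90 min after dosing and snap frozen. LRRK2 pS935 phosphorylation was measured in brain lysate. An unbound-drug IC50 was estimated from the dose–response in each strain.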

[30] = molecular target: Tyrosine-protein kinase JAK2 (Homo sapiens, UniProt O60674); assay: Inhibition of JAK2 (JH1 domain-catalytic) (unknown origin) at 1 uM
Tyrosine-protein kinase JAK2, sequence (O60674 whole entry, the tested form may be a part): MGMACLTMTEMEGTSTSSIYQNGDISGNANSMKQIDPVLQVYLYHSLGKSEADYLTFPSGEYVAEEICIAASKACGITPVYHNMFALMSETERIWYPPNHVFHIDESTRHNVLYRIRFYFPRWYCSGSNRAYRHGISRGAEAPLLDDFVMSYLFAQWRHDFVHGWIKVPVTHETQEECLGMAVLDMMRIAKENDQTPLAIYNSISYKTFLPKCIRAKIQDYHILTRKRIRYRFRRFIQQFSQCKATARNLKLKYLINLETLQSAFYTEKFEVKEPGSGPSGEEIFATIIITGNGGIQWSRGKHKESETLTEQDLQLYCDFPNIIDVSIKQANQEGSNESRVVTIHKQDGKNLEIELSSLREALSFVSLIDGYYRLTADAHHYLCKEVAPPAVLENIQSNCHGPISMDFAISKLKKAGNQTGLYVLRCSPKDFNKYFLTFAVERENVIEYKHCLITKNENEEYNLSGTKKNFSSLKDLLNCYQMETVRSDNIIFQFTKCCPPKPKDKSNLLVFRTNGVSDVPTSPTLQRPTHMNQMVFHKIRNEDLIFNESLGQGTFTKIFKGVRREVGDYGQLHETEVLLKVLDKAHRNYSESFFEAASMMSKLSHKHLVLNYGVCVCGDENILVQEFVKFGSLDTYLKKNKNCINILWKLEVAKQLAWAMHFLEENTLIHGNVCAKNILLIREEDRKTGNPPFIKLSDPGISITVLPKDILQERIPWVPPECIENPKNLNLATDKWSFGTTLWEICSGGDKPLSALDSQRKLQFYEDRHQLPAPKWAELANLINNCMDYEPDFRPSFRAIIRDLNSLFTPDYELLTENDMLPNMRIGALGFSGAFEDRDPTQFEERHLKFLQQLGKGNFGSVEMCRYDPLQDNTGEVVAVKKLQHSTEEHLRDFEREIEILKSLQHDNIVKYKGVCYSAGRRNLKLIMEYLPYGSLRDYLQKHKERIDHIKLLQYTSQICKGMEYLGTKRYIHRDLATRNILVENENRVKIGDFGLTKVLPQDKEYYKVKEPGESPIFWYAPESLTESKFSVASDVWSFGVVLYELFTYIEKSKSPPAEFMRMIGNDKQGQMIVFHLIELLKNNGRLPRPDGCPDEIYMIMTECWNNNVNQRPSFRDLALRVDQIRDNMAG

Mus musculus [31] = assay: Effect on total LRRK2 protein level in BAC-transgenic C57BL/6J mouse brain at 3 to 100 mg/kg, sc measured after 90 mins post dose; assay type: ADME, organism-based; set-up: dose 3-100 mg/kg, route subcutaneous; settings: in vivo, 1.5 h
[32] = AUC in dog at 5 mg/kg, po; assay type: ADME, organism-based, Canis lupus familiaris; set-up: dose 5 mg/kg, route oral; settings: plasma
[33] = Drug coverage index, ratio of average concentration ( 0 to 24 hrs) in Wistar Han rat at 6 to 60 mg/kg, po bid for 14 days to IC50 for LRRK2 […] phosphorylation in Wistar Han rat brain at 6 to 60 mg/kg, po bid for 14 days; assay type: ADME, organism-based; settings: in vivo; how it was run: as §1
Rattus norvegicus [34] = assay: Drug coverage index, ratio fAUC in Wistar Han rat at 20 mg/kg, po bid for 14 days to IC50 for LRRK2 […] phosphorylation in Wistar Han rat brain at 6 to 60 mg/kg, po bid for 14 days; assay type: ADME, organism-based; settings: in vivo, 336 h; how it was run: as §1

In the case of `N#Cc1cccc(-c2c[nH]c3ncnc(N4CCOCC4)c23)c1`, the Cmax [1] is reported as 15 ng/mL, the Ratio (Rattus norvegicus [2]) is reported as 2 and the fCmax (Rattus norvegicus [3]) is reported as 86 nM. The Tmax [4] was 0.5 h, the Vdss (Rattus norvegicus [5]) was 1.83 L/kg and the Activity (Rattus norvegicus [6]) was “Non-toxic”. For the same compound, the CLint scaled [7] was 131 mL/min/kg, the AUC [8] was 629 ng·h/mL and the Cmax [9] was 181 ng/mL. For the same compound, the inhibition [10] was “inactive”, the Activity (Rattus norvegicus [11]) was “Non-toxic” and the Ratio [12] was 25. For the same compound, the Activity (Rattus norvegicus [13]) was “Non-toxic”, the fIC50 (Rattus norvegicus [14]) was 15 nM and the fAUC (Rattus norvegicus [15]) was 11.17 µM·h. For the same compound, the Activity (Rattus norvegicus [16]) was “Non-toxic”, the Ratio [17] was 6 and the Ratio (Rattus norvegicus [18]) was 31. The IC50 [19] was > 223 µM, the Activity (Rattus norvegicus [20]) was “Non-toxic” and the Papp A→B [21] was 27 ×10⁻⁶ cm/s. For the same compound, the Activity (Rattus norvegicus [22]) was “Non-toxic”, the fIC50 (Mus musculus [23]) was 11 nM and the Vdss [24] was 1.06 L/kg. The bioavailability [25] was 0.6%, the MTD at 336 h [26] was > 60 mg/kg/day and the half-life [27] was 2.27 h. For the same compound, the half-life [28] was 6.22 h, the Vdss (Canis familiaris) was 0.92 L/kg and the “Ratio IC50” value (Mus musculus [29]) was 10. For the same compound, the inhibition [30] was “inactive”, the Activity (Mus musculus [31]) was “Non-toxic” and the AUC [32] was 10 ng·h/mL. The Ratio [33] was 31 and the Ratio (Rattus norvegicus [34]) was 12.
